Consider 17 compounds from ChEMBL document CHEMBL1687890, “Design, synthesis, pharmacological evaluation, and structure-activity study of novel endomorphin analogues with multiple structural modifications” (J Med Chem, 2011).

Data set [1] has as its target Delta-type opioid receptor (Rattus norvegicus, UniProt P33533). Kind of data set: Displacement of [3H][Ile5,6]deltorphin2 from delta opioid receptor in rat brain membrane homogenate by liquid scintillation counting. The class given is cell membranes. Background: In a radioligand displacement assay an active substance lowers the binding of a labelled ligand.
The species entered for another data set is Rattus norvegicus. Put plainly: Selectivity ratio of Ki for delta opioid receptor in rat brain to mu opioid receptor in rat brain. In kind it is tissue-based.
The target of data set [2] is T1, Mu-type opioid receptor (Rattus norvegicus, UniProt P33535). Kind of data set: Displacement of [3H]DAMGO from mu opioid receptor in rat brain membrane homogenate by liquid scintillation counting. In kind it is cell membranes.
T1 sequence (P33535 whole entry): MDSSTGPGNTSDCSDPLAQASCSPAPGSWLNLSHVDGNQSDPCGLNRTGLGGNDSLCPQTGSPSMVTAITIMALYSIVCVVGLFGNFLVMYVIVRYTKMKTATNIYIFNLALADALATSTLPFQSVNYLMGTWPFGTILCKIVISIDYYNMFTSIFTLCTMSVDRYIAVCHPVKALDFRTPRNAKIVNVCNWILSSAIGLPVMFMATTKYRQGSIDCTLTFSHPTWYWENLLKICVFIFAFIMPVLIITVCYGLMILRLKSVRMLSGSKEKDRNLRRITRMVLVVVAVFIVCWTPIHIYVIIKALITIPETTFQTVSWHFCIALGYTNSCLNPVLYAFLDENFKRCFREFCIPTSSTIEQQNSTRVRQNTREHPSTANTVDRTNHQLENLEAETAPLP
The target of data set [3] is Mu-type opioid receptor (Rattus norvegicus) (UniProt P33535). Put plainly: Agonist activity at mu opioid receptor in rat brain membrane by [35S]GTPgammaS binding assay relative to baseline. The class given is functional, cell membranes. On the technique in general: Binding of GTPγS marks nucleotide exchange on a G protein.
Sequence of Mu-type opioid receptor (Rattus norvegicus) (P33535 whole entry): as above
The nature of data set [4]: Half life in rat brain homogenate by RP-HPLC. The class given is ADME, tissue-based. The method, boiled down: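 Peptide (1 mM stock in 50 mM Tris-HCl pH 7.4, 1:10 into homogenate) incubated at 37 °C with crude rat brain homogenate (5.0 mg/mL protein). Aliquots quenched with HCl, centrifuged, supernatant run on RP-HPLC. k from linear regression of ln(A/A0) vs time over at least 5 time points; t1/2 = ln2/k, pseudo-first-order. At least three experiments.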

Data set [5] addresses T1, Mu-type opioid receptor. Put plainly: Agonist activity at mu opioid receptor in rat brain membrane by [35S]GTPgammaS binding assay. The class given is functional, cell membranes.
Data set [6] addresses Mu-type opioid receptor (Rattus norvegicus) (UniProt P33535). Kind of data set: Agonist activity at opioid receptor in mu rat brain membrane by [35S]GTPgammaS binding assay relative to baseline in presence of opioid-selective antagonist naloxone. The class given is functional, cell membranes.

Structures are written as SMILES.

Sequence of Delta-type opioid receptor (P33533 whole entry): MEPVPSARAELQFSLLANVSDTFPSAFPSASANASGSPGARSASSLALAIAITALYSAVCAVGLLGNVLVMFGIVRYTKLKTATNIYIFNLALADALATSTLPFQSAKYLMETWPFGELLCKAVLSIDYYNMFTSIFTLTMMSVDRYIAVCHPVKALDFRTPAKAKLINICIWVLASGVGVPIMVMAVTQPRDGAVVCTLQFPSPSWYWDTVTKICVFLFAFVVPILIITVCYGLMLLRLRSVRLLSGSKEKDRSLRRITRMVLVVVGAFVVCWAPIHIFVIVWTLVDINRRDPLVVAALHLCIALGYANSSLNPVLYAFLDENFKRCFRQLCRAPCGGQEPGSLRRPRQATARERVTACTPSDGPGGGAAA

One may read the Ki as the dissociation constant of the complex between target and ligand, obtained from inhibition or displacement. Low readings indicate higher affinity, high ones lower affinity. Take `NC(=O)C(Cc1ccc(F)cc1)NC(=O)[C@H](Cc1ccccc1)NC(=O)[C@H]1CCCC[C@H]1NC(=O)[C@@H](N)Cc1ccc(O)cc1` (some centres undefined): the affinity in data set [1] corresponds to a Ki of 366 nM.

For `NC(=O)C(Cc1ccc(F)cc1)NC(=O)[C@H](Cc1c[nH]c2ccccc12)NC(=O)[C@@H]1CCCC[C@@H]1NC(=O)[C@@H](N)Cc1ccc(O)cc1` (some centres undefined), the results for the Ki (in data set [1]; at Mu-type opioid receptor [2]) were 7820 nM and 143 nM, respectively. Moreover, in the data set filed under Rattus norvegicus, the Ratio Ki is 54.

By Emax is commonly meant the maximal effect, on the per cent scale that the assay sets. By half-life is commonly meant the time in which the quantity being followed falls by half. A high value points to slow loss. The term EC50 denotes the concentration giving half of the maximal effect. A higher EC50 goes with lower potency in that assay. Regarding `C[C@@H](c1ccccc1)[C@H](NC(=O)[C@H](Cc1c[nH]c2ccccc12)NC(=O)[C@H]1CCCC[C@H]1NC(=O)[C@@H](N)Cc1ccc(O)cc1)C(N)=O`, the results for the Ki (in data set [1]; on Mu-type opioid receptor [2]) were 1440 nM and 4.2 nM, respectively. Also, the Ratio Ki in the data set listed under Rattus norvegicus was determined as 343. Further, the figures for the Emax in data set [3] and in data set [6] were 162% and 130%, respectively. The half-life in data set [4] was > 20 h. Moreover, a half-maximal effect at Mu-type opioid receptor [5] (EC50) was put at 264 nM.

Take `Cc1cc(CC(N)C(=O)N[C@@H]2CCCC[C@@H]2C(=O)N[C@@H](Cc2ccccc2)C(=O)N[C@H](C(N)=O)[C@@H](C)c2ccccc2)cc(C)c1O` (some centres undefined): the Ki in data set [1] was 142 nM; at Mu-type opioid receptor [2], 0.47 nM. Also, the Ratio Ki in the data set filed under Rattus norvegicus worked out at 302. For the same compound, the results for the Emax in data set [3] and in data set [6] were 159% and 146%, respectively. The half-life in data set [4] was > 20 h. In addition, the EC50 on Mu-type opioid receptor [5] is 17 nM.

Take `C[C@@H](NC(=O)[C@@H](N)Cc1ccc(O)cc1)C(=O)NCC(=O)N(C)[C@@H](Cc1ccccc1)C(=O)NCCO`: the Emax is 178% in data set [3] and 119% in data set [6].

Take `NC(=O)C(Cc1ccc(F)cc1)NC(=O)[C@H](Cc1c[nH]c2ccccc12)NC(=O)[C@H]1CCCC[C@H]1NC(=O)[C@@H](N)Cc1ccc(O)cc1` (some centres undefined): the Ki in data set [1] was found to be 571 nM; at Mu-type opioid receptor [2], 3.2 nM. Besides, the Ratio Ki in the data set listed under Rattus norvegicus came to 178. Besides, the Emax in data set [3] was 174%; in data set [6] it was 125%. Further, the half-life in data set [4] was > 20 h. This compound yielded an EC50 at Mu-type opioid receptor [5] of 380 nM.

In the case of `Cc1cc(CC(N)C(=O)N[C@@H]2CCCC[C@@H]2C(=O)N[C@@H](Cc2c[nH]c3ccccc23)C(=O)N[C@@H](C(N)=O)[C@H](C)c2ccccc2)cc(C)c1O` (some centres undefined), the Ki in data set [1] was determined as 287 nM; on Mu-type opioid receptor [2] it was 4.11 nM. In addition, in the data set filed under Rattus norvegicus, the Ratio Ki was 69.

As to `NC(=O)[C@H](Cc1ccccc1)NC(=O)[C@H](Cc1c[nH]c2ccccc12)NC(=O)[C@@H]1CCCN1C(=O)[C@@H](N)Cc1ccc(O)cc1` [ENDOMORPHIN-1], the results for the Emax in data set [3] and in data set [6] were 149% and 124%, respectively. Besides, the half-life in data set [4] is 0.105 h.

Turning to `Cc1cc(CC(N)C(=O)N[C@@H]2CCCC[C@@H]2C(=O)N[C@@H](Cc2c[nH]c3ccccc23)C(=O)NC(Cc2ccc(F)cc2)C(N)=O)cc(C)c1O` (some centres undefined), the results for the Ki (in data set [1]; on Mu-type opioid receptor [2]) were 2640 nM and 11.1 nM, respectively. Also, the Ratio Ki in the data set listed under Rattus norvegicus amounted to 237. For the same compound, the Emax came out at 163% in data set [3] and 127% in data set [6]. In addition, the EC50 at Mu-type opioid receptor [5] stood at 8.1 nM.

Take `Cc1cc(CC(N)C(=O)N[C@@H]2CCCC[C@@H]2C(=O)N[C@@H](Cc2ccccc2)C(=O)N[C@@H](C(N)=O)[C@H](C)c2ccccc2)cc(C)c1O` (some centres undefined): the Ki in data set [1] amounted to 198 nM; at Mu-type opioid receptor [2], 9.7 nM. Besides, in the data set filed under Rattus norvegicus, the Ratio Ki turned out to be 20.

As to `NC(=O)[C@H](Cc1ccccc1)NC(=O)[C@H](Cc1ccccc1)NC(=O)[C@@H]1CCCN1C(=O)[C@@H](N)Cc1ccc(O)cc1` [ENDOMORPHIN 2], the Emax in data set [3] was determined as 163%; in data set [6] it was 123%. In data set [4], this compound returned a half-life of 0.095 h.

In data set [1], `Cc1cc(CC(N)C(=O)N[C@@H]2CCCC[C@@H]2C(=O)N[C@@H](Cc2ccccc2)C(=O)NC(Cc2ccc(F)cc2)C(N)=O)cc(C)c1O` (some centres undefined) registered a Ki of 96 nM. Further, in data set [4], the half-life is > 20 h.

The compound `C[C@@H](c1ccccc1)[C@H](NC(=O)[C@H](Cc1ccccc1)NC(=O)[C@H]1CCCC[C@H]1NC(=O)[C@@H](N)Cc1ccc(O)cc1)C(N)=O` yielded a Ki in data set [1] of 661 nM.

`NC(=O)C(Cc1ccc(F)cc1)NC(=O)[C@H](Cc1ccccc1)NC(=O)[C@@H]1CCCC[C@@H]1NC(=O)[C@@H](N)Cc1ccc(O)cc1` (some centres undefined) displayed a Ki in data set [1] of 689 nM.

With `Cc1cc(CC(N)C(=O)N[C@@H]2CCCC[C@@H]2C(=O)N[C@@H](Cc2c[nH]c3ccccc23)C(=O)N[C@H](C(N)=O)[C@@H](C)c2ccccc2)cc(C)c1O` (some centres undefined), the inhibitory constant (Ki) in data set [1] is 123 nM; at Mu-type opioid receptor [2], 0.93 nM. In addition, the Ratio Ki in the data set listed under Rattus norvegicus was determined as 132. Moreover, the results for the Emax in data set [3] and in data set [6] were 162% and 145%, respectively. The compound further came in with an EC50 at Mu-type opioid receptor [5] of 22.1 nM.

In data set [1], `C[C@H](c1ccccc1)[C@@H](NC(=O)[C@H](Cc1ccccc1)NC(=O)[C@H]1CCCC[C@H]1NC(=O)[C@@H](N)Cc1ccc(O)cc1)C(N)=O` showed a Ki of 1270 nM.

On to `C[C@H](c1ccccc1)[C@@H](NC(=O)[C@H](Cc1c[nH]c2ccccc12)NC(=O)[C@H]1CCCC[C@H]1NC(=O)[C@@H](N)Cc1ccc(O)cc1)C(N)=O`, for which the Ki in data set [1] is 3360 nM; at Mu-type opioid receptor [2], 34.6 nM. The Ratio Ki in the data set listed under Rattus norvegicus was found to be 97.
